Results on 39 variants are retold here after the RNAGym collection of RNA variant scans (doi:10.1038/nmeth.2970).

B1: NELF-E aptamer (parent)
chain: CCCAACGACUGCCGAGCGAGAUUACGCUUGAGCGCCCCACUGAGGAUGCCCACGGGCGAUUGGGGCACGG

In this data set the parent is B1. The data set is described as follows: HiTS-RAP. The following applies: with NELF-E (Drosophila). In a few lines:
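Aptamer DNA templates bearing a T7 promoter and a ter site were sequenced on an Illumina GAIIx flowcell. T7 RNA polymerase then transcribed them in situ, and GST-Tus halted transcription over 30 minutes at 37°C. After a 30-minute room-temperature equilibration with NELF-E-mOrange at 0.064 to 1000 nM in HEPES binding buffer, clusters were imaged, using only the first binding curve. Intensities normalised to sequencing intensity were averaged per sequence and fitted with weighted Hill fits to give Kd, retaining only fits whose variance stayed under 1,000,000.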
Take CCCAACGACUGCCGAGCGAGAUUACGCUUGGGCGCCCCACUGAGGAUGCCUACGGGCGAUUGGGGCACGG [A31G C51U]: the Kd came out at 7.88 nM.
In the case of CCCAACGACUGCCGAGCGAGAUUACGCUGGAGCGCCCCACUGAGGAUGCCCACGGGCGAUUGGUGCACGG [U29G G64U], the Kd was found to be 6.21 nM.
For CCCAACGACUGCCGAGCGAGAUUACGCUGGAGCGCCCCACUGAGGAUGCCCACGGGCGAUUGGCGCACGG [U29G G64C], the Kd stood at 5.11 nM.
On to CCCAACGACUGCCGAGCGAGAUUACGCUGGAGCGCCCCACUGAGGAUGCCCACGGGCGAUUGGAGCACGG [U29G G64A], for which the Kd came out at 7.34 nM.
With CCCAACGACUGCCGAGCGAGAUUACGCUGGAGCGCCCCACUGAGGAUGCCCACGGGCGAAUGGGGCACGG [U29G U60A], the Kd is 13.2 nM.
On to CCCAACGACUGCCGAGCGAGAUUACGCUGGAGCGCCCCACUGAGGAUGCCCACGGGCGACUGGGGCACGG [U29G U60C], for which the Kd worked out at 11.4 nM.
With CCCAACGACUGCCGAGCGAGAUUACGCUGGAGCGCCCCACUAAGGAUGCCCACGGGCGAUUGGGGCACGG [U29G G42A] the figure was 24.6 nM; with CCCAACGACUGCCGAGCGAGAUUACGCUGGAGCGCCCCACUUAGGAUGCCCACGGGCGAUUGGGGCACGG [U29G G42U], 10.4 nM; with CCCAACGACUGCCGAGCGAGAUUACGCUGGAGCGCCCCACUGAGGAUGCCCACGGGCGAUUGGGUCACGG [U29G G65U], 6.57 nM.
In the case of CCCAACGACUGCCGAGCGAGAUUACGCUGGAGCGCCCCACUGAGGAUGCCCACGGGCGAUUGGGACACGG [U29G G65A] it was 4.59 nM.
CCCAACGACUGCCGAGCGAGAUUACGCUUGGGCGCCCCACUGAGGAUGCCCACGGGCGAUUGGAGCACGG [A31G G64A]: the Kd was 10.8 nM.
As to CCCAACGACUGCCGAGCGAGAUUACGCUGGAGCGCCCCACUGAGGAUGCCCACGGGCUAUUGGGGCACGG [U29G G58U], the Kd came to 8.12 nM.
As for CCCAACGACUGCCGAGCGAGAUUACGCUGGAGCGCCCCACUGAGGAUGCCCACGGGCGAUAGGGGCACGG [U29G U61A], the Kd is 28.1 nM.
With CCCAACGACUGCCGAGCGAGAUUACGCUGGAGCGCCCCACUGAGGAUGCCCACGGGCGAUGGGGGCACGG [U29G U61G], the Kd is 14.4 nM.
In the case of CCCAACGACUGCCGAGCGAGAUUACGCUGGAGCGCCCCACUGAGGAUGCCCACGGGCGAUCGGGGCACGG [U29G U61C] it was 59.2 nM; in that of CCCAACGACUGCCGAGCGAGAUUACGCUGGAGCACCCCACUGAGGAUGCCCACGGGCGAUUGGGGCACGG [U29G G34A], 7.56 nM; in that of CCCAACGACUGCCGAGCGAGAUUACGCUGGAGCUCCCCACUGAGGAUGCCCACGGGCGAUUGGGGCACGG [U29G G34U], 5.71 nM.
For CCCAACGACUGCCGAGCGAGAUUACGCUUGGGCGCCCCACUGAGGAUGCCCACAGGCGAUUGGGGCACGG [A31G G54A], the Kd came out at 18.4 nM.
In the case of CCCAACGACUGCCGAGCGAGAUUACGCUGGAGCGCCCCACUGAGAAUGCCCACGGGCGAUUGGGGCACGG [U29G G45A] it was 74.1 nM.
As for CCCAACGACUGCCGAGCGAGAUUACGCUGGAGCGCCCCACUGAGUAUGCCCACGGGCGAUUGGGGCACGG [U29G G45U], the Kd was 5.6 nM.
On to CCCAACGACUGCCGAGCGAGAUUACGCUUAAGCGCCCCACGGAGGAUGCCCACGGGCGAUUGGGGCACGG [G30A U41G], for which the Kd is 5.12 nM.
Consider CCCAACGACUGCCGAGCGAGAUUACGCUUGAGCACCCCACUGAGGAUGCCCACGGGCGAUUGGGGCUCGG [G34A A67U], for which the Kd was 16.8 nM.
Consider CCCAACGACUGCCGAGCGAGAUUACGCUGUAGCGCCCCACUGAGGAUGCCCACGGGCGAUUGGGGCACGG [U29G G30U], for which the Kd was determined as 5.81 nM.
As for CCCAACGACUGCCGAGCGAGAUUACGCUUGUGCGCCCCACGGAGGAUGCCCACGGGCGAUUGGGGCACGG [A31U U41G], the Kd is 7.78 nM.
Take CCCAACGACUGCCGAGCGAGAUUACGCUGGAACGCCCCACUGAGGAUGCCCACGGGCGAUUGGGGCACGG [U29G G32A]: the Kd came out at 5.37 nM.
In the case of CCCAACGACUGCCGAGCGAGAUUACGCUUGGGCGCCCCACUGAGGAUGCCCACGGGCGAUUGGGACACGG [A31G G65A] it was 9.82 nM.
Take CCCAACGACUGCCGAGCGAGAUUACGCUGGAGCGCCCCACUGAGGAGGCCCACGGGCGAUUGGGGCACGG [U29G U47G]: the Kd is 6.21 nM.
In the case of CCCAACGACUGCCGAGCGAGAUUACGCUGGAGCGCCCCACUGAGGAAGCCCACGGGCGAUUGGGGCACGG [U29G U47A] it was 11.1 nM; in that of CCCAACGACUGCCGAGCGAGAUUACGCUUGAGUGCCCCACUGAGGAUGCCCACAGGCGAUUGGGGCACGG [C33U G54A], 6.14 nM.
Take CCCAACGACUGCCGAGCGAGAUUACGCUUGAGUGCCCCUCUGAGGAUGCCCACGGGCGAUUGGGGCACGG [C33U A39U]: the Kd was found to be 26.9 nM.
Regarding CCCAACGACUGCCGAGCGAGAUUACGCUUAGGCGCCCCACUGAGGAUGCCCACGGGCGAUUGGGGCACGG [G30A A31G], the Kd amounted to 5.33 nM.
Consider CCCAACGACUGCCGAGCGAGAUUACGCUGGAGCGCCCCACAGAGGAUGCCCACGGGCGAUUGGGGCACGG [U29G U41A], for which the Kd came to 78.7 nM.
Turning to CCCAACGACUGCCGAGCGAGAUUACGCUGGAGCGCCCCACGGAGGAUGCCCACGGGCGAUUGGGGCACGG [U29G U41G], the Kd was determined as 5.31 nM.
Regarding CCCAACGACUGCCGAGCGAGAUUACGCUGGAGCGCCCCACCGAGGAUGCCCACGGGCGAUUGGGGCACGG [U29G U41C], the Kd was found to be 67.5 nM.
For CCCAACGACUGCCGAGCGAGAUUACGCUUGGGCGCCCCGCUGAGGAUGCCCACGGGCGAUUGGGGCACGG [A31G A39G], the Kd came to 14.3 nM.
Consider CCCAACGACUGCCGAGCGAGAUUACGCUGGAGCGCCCCACUGAGGAUGCCCACGGGCGAUUUGGGCACGG [U29G G62U], for which the Kd was determined as 8.12 nM.
Consider CCCAACGACUGCCGAGCGAGAUUACGCUGGAGCGCCCCACUGAGGAUGCCCACGGGCGAUUAGGGCACGG [U29G G62A], for which the Kd was found to be 18.7 nM.
As to CCCAACGACUGCCGAGCGAGAUUACGCUUGGACGCCCCACUGAGGAUGCCCACGGGCGAUUGGGGCACGG [A31G G32A], the equilibrium dissociation constant (Kd) was found to be 5.29 nM.
In the case of CCCAACGACUGCCGAGCGAGAUUACGCUUGGUCGCCCCACUGAGGAUGCCCACGGGCGAUUGGGGCACGG [A31G G32U] it was 4.81 nM.

In general, Kd refers to a measure of binding affinity in units of concentration.
